Measured values reported in ChEMBL document CHEMBL1152389, “A novel and efficient synthesis of highly oxidized lignans by a methyltrioxorhenium/hydrogen peroxide catalytic system. Studies on their apoptogenic and antioxidant activity” (Bioorg Med Chem, 2009).
Calls of active or inactive are those of the source. The calls are words filed in the database; no cut-off is given here.

What was measured:
Assay type in all cases: functional, cell-based
E2R [1] = test: Antioxidant activity in human E2R cells assessed as intracellular peroxide level at 25 to 100 uM after 1 hr by flow cytometry in presence of DCFH-DA
Procedure, shortened: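 E2R cells (EBV-positive, apoptosis-resistant isogenic Burkitt line) in RPMI with 4 mM L-glutamine, 10% FCS, 37 °C, 5% CO2. Compounds in DMSO (0.2%) for 1 h in RPMI, then 10 µM DCFH-DA for 20 min at 37 °C. Flow cytometry, excitation 488 nm, emission 533 nm (FL-1), 10,000 events per sample.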

E2R [2] = test: Induction of apoptosis in human E2R cells expressing EBV assessed as condensed and fragmented nuclei at 25 to 100 uM after 18 hrs by epifluorescent microscopy
Procedure, shortened: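 BL41-derived E2R cells (EBV-positive, apoptosis-resistant) grown in RPMI with 4 mM L-glutamine and 10% FCS at 37 °C, 5% CO2. Seeded at 3 × 10^5 cells/mL and exposed to compounds in DMSO (≤0.5% v/v) for 18 h. Cells fixed in 4% p-formaldehyde and stained with DAPI (0.2 µg/mL). Condensed/fragmented nuclei scored in ≥500 cells from random fields by epifluorescence microscopy.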

BL-41 = test: Induction of apoptosis in human EBV deficient BL41 cells assessed as condensed and fragmented nuclei at 25 to 100 uM after 18 hrs by epifluorescent microscopy
Procedure, shortened: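 BL41 (EBV-negative Burkitt lymphoma) cells in RPMI with 4 mM L-glutamine, 10% FCS at 37 °C, 5% CO2. Seeded at 3 × 10^5 cells/mL and exposed 18 h to compounds in DMSO (≤0.5% v/v). Cells fixed in 4% p-formaldehyde, stained with DAPI 0.2 µg/mL. At least 500 cells in random fields scored by epifluorescence for condensed/fragmented nuclei.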

SMILES	Activity (E2R [1])	Activity (E2R [2])	Activity (BL-41)
COc1cc(C[C@H]2C(=O)OC[C@@H]2Cc2ccc(O)c(O)c2)ccc1O	Active	–	–
COc1cc2c(cc1O)[C@H](c1ccc(O)c(O)c1)[C@H]1COC[C@@H]1C2	inactive	–	–
COc1cc([C@H]2c3cc(O)c(OC)cc3C[C@@H](CO)[C@@H]2CO)ccc1O	–	inactive	inactive
COc1cc(C[C@H]2COC(=O)[C@@H]2C(O)c2ccc(O)c(OC)c2)ccc1O (stereo partly specified)	–	inactive	inactive
COc1cc(C[C@H]2CO[C@H](c3ccc(O)c(OC)c3)[C@H]2CO)ccc1O	–	inactive	inactive
COc1cc(/C=C2\C(=O)OC[C@@H]2C(=O)c2ccc(O)c(OC)c2)ccc1O	–	Active	–
COc1cc(C(=O)[C@H]2COC(=O)[C@@H]2C(O)c2ccc(O)c(OC)c2)ccc1O (stereo partly specified)	–	Active	–
COc1cc(C[C@H]2C(=O)OC[C@@H]2[C@H](O)c2ccc(O)c(OC)c2)ccc1O	–	inactive	inactive
COc1cc([C@H]2c3cc(O)c(OC)cc3C[C@H]3C(=O)OC[C@H]23)ccc1O	Active	inactive	inactive
COc1cc([C@H]2c3cc(O)c(OC)cc3C[C@H]3COC[C@@H]32)ccc1O	inactive	Active	Active
COc1cc(C[C@H]2COC(=O)[C@@H]2Cc2ccc(O)c(OC)c2)ccc1O	Active	Active	Active
